Measured values taken from ChEMBL document CHEMBL5678805, “Intermittent administration of MEK inhibitor GDC-0973 plus PI3K inhibitor GDC-0941 triggers robust apoptosis and tumor growth inhibition” (Cancer Res, 2012).
Active and inactive are the calls of the source. No cut-off for these calls is given here.

What was measured:
SK-OV-3 = assay: Antitumor activity against human SK-OV-3 cells harboring FBXW7 R505L and CDKN2A mutant xenografted in mouse assessed as tumor growth inhibition at 10 mg/kg, po; assay type: functional; conditions: read-out: TGI
In short: (§1)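 Human tumor xenografts in mice were dosed orally at the indicated mg/kg. Tumor volume was measured with calipers as (L×W×W)/2. %TGI = 100 × [1 − (AUC treatment/d)/(AUC vehicle/d)], using the area under the fitted tumor-growth curve per day for each dose group relative to vehicle.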

[1] = target: Vascular endothelial growth factor receptor 3 (Homo sapiens, UniProt P35916); assay: Inhibition of Flt4 (unknown origin)
[2] = target: Dual specificity mitogen-activated protein kinase kinase 6 (Homo sapiens, UniProt P52564); assay: Inhibition of MKK6 (unknown origin)
A2058 = assay: Antitumor activity against human A2058 cells harboring BRAF V600E/PTEN deletion mutant xenografted in mouse assessed as increase in Bims level at 15 mg/kg, po administered every third day for 21 days and measured after 8 hrs post dose in presence of 4-(2-(1H-indazol-4-yl)-6-((4-(methylsulfonyl)piperazin-1-yl)methyl)thieno[3,2-d]pyrimidin-4-yl)morpholine by Western blot analysis; assay type: functional, organism-based; conditions: time 512.0 hrs
[3] = target: PAS domain-containing serine/threonine-protein kinase (Homo sapiens, UniProt Q96RG2); assay: Inhibition of PASK (unknown origin)
MOLM-13 = assay: Antitumor activity against human MOLM-13 cells harboring FLT3 Y599_D600insFDFREYE and c-Cbl E366_Q409del mutant xenografted in mouse assessed as tumor growth inhibition at 10 mg/kg, po; assay type: functional; conditions: read-out: TGI; in short: as §1
[4] = Antitumor activity against human A375.X1 cells harboring BRAF V600E/CDKN2A E61 mutant xenografted in mouse assessed as tumor growth inhibition at 2.5 mg/kg, po; assay type: functional; conditions: A375.X1, read-out: TGI
In short: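 Single-agent dose ranging in human tumor xenograft mice at 2.5, 5 or 10 mg/kg oral. Tumor volume was measured by caliper as (L×W×W)/2. %TGI = 100×[1 − AUC(treatment/d)/AUC(vehicle/d)] from the fitted growth curve per dose group, relative to vehicle.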

Sequence of PAS domain-containing serine/threonine-protein kinase (Q96RG2 whole entry, the tested form may be a part): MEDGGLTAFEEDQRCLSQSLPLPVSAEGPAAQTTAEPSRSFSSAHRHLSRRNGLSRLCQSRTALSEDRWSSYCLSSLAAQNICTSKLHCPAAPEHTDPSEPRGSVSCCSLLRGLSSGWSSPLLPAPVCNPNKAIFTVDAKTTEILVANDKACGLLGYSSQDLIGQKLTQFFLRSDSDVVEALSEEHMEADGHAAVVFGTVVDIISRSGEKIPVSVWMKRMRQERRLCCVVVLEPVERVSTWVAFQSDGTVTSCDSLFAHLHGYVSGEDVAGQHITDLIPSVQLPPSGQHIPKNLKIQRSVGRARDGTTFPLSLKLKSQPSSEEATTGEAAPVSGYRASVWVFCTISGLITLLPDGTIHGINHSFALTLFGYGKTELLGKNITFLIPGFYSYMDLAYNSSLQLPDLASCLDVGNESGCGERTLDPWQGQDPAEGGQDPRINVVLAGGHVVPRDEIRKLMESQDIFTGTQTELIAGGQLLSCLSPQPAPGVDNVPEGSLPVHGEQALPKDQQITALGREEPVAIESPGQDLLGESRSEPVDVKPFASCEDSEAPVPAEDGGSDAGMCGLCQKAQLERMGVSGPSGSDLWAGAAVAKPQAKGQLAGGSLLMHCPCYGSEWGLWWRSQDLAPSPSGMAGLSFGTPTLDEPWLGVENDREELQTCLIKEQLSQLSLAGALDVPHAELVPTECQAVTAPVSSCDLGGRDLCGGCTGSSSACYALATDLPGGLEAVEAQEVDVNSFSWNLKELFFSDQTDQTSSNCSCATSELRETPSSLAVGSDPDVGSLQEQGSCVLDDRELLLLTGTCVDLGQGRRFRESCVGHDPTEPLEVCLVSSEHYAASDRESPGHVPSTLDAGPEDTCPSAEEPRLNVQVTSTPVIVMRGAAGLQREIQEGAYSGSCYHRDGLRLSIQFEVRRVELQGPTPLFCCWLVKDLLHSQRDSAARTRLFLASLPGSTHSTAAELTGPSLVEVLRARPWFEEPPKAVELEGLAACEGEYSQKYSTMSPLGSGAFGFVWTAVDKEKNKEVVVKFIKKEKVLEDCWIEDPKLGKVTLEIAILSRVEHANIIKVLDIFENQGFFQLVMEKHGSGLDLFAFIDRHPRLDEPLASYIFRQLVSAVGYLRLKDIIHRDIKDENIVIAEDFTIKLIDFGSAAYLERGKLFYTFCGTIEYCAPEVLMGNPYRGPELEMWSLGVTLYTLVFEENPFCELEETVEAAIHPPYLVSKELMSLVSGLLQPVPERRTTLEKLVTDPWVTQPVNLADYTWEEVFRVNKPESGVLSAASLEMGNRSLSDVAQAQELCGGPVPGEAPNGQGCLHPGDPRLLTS
Sequence of Dual specificity mitogen-activated protein kinase kinase 6 (P52564 whole entry): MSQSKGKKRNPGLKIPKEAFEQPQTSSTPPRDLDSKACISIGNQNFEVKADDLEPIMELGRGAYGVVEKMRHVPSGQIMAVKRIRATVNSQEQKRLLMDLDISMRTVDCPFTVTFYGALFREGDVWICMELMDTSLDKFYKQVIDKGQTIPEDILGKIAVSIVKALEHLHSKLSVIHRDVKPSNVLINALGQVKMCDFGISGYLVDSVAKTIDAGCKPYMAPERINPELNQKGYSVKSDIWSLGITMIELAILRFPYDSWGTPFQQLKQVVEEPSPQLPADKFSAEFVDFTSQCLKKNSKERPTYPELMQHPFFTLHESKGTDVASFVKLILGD
Sequence of Vascular endothelial growth factor receptor 3 (P35916 whole entry): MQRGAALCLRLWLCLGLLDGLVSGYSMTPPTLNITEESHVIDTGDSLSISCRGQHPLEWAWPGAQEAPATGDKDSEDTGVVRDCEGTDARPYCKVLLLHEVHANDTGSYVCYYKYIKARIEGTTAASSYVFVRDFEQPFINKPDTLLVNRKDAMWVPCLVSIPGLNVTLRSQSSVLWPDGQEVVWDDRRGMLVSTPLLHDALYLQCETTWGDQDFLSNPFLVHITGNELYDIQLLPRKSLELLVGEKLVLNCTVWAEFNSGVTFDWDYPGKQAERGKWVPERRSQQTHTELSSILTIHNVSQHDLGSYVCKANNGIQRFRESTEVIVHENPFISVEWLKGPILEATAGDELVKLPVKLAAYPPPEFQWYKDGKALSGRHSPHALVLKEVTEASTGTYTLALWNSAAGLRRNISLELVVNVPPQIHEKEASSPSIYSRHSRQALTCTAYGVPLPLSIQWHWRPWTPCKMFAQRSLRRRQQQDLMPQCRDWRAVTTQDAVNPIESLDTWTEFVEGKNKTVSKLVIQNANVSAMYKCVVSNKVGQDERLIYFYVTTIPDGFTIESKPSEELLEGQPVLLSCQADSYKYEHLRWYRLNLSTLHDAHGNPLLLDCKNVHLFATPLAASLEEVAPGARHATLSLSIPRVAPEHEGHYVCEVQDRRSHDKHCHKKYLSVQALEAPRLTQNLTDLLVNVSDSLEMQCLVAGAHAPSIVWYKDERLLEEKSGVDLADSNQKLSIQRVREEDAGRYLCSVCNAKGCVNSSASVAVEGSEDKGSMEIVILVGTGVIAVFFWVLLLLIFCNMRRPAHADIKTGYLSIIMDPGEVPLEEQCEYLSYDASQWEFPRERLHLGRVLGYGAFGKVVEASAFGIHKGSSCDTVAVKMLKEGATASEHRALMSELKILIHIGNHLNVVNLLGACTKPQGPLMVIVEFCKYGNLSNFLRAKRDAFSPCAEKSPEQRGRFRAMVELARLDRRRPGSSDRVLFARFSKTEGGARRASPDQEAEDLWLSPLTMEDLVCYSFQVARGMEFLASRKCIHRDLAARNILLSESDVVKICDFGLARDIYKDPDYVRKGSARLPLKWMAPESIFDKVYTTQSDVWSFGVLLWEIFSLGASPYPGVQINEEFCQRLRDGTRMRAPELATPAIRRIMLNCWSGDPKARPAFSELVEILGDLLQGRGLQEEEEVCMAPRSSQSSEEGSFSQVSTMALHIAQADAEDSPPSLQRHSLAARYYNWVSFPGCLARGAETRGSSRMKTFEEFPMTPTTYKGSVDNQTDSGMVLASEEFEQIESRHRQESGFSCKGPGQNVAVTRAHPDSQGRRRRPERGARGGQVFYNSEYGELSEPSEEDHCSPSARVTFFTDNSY

With `O=C(c1ccc(F)c(F)c1Nc1ccc(I)cc1F)N1CC(O)([C@@H]2CCCCN2)C1` [COBIMETINIB] the inhibition in vivo at 10 mg/kg (SK-OV-3) was 63%, the IC50 [1] was > 10 µM and the IC50 [2] was > 10 µM. The Activity (A2058) was “Active”, the IC50 [3] was > 10 µM and the inhibition in vivo at 10 mg/kg (MOLM-13) was 36%. For the same compound, the inhibition in vivo at 2.5 mg/kg [4] was 97.5%.
